ChEMBL document CHEMBL1152198, “C-2-aryl O-substituted HI-236 derivatives as non-nucleoside HIV-1 reverse-transcriptase inhibitors” (Bioorg Med Chem, 2008)

Assays:
MT2 [1] = experiment: Cytotoxicity against mock-infected human MT2 cells after 5 days by MTT assay; type: cell-based; settings: mt2, 120 h
Procedure, shortened: (§1)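 Infected (Y181C, MOI 0.1) or mock-infected MT-2 cells at 1×10^5 cells/mL exposed 5 days to graded compound concentrations in RPMI 1640/10% dFBS/kanamycin, triplicate. Viability by MTT (5 h), acidified isopropanol lysis, absorbance 595 nm. CC50 read from triplicate-mean dose-response curves as concentration reducing viable cells by 50%.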

[2] = Therapeutic index, ratio of CC50 for human MT2 cells to EC50 for HIV1 3B; type: cell-based; settings: read-out: Ratio CC50/EC50
Procedure, shortened: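 MT-2 cells at 1×10^5 cells/mL, HIV-III_B or mock infection at MOI 0.1, 5 days with graded compound, triplicate; MTT read-out at 595 nm. Index computed as CC50 (mock-infected cells) over EC50 (viral replication), both from dose-response curves.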

[3] = test system: Human immunodeficiency virus 1; experiment: Antiviral activity against wild-type HIV1 3B infected in human MT2 cells assessed as inhibition of viral replication after 5 days by MTT assay; settings: Human immunodeficiency virus 1, 3B, MT2, 120 h
[4] = target: Human immunodeficiency virus type 1 reverse transcriptase (Human immunodeficiency virus 1, UniProt Q72547); experiment: Inhibition of HIV1 3B reverse transcriptase
Procedure, shortened: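 Steady-state single-nucleotide incorporation: 6 nM RT (active-site titrated) pre-incubated at least 15 min with 1 μM 5'-radiolabeled primer/template, then at least 15 min on ice with inhibitor (DMSO under 2%, DMSO-only control). Started with 5 μM dTTP and 10 mM MgCl2 (final), 15 min at 37 °C, EDTA quench. Products resolved on 20% denaturing PAGE; hyperbolic fit gives IC50.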

[5] = test system: Human immunodeficiency virus 1; experiment: Antiviral activity against nevirapine-resistant HIV1 with reverse transcriptase Y181C mutation in human MT2 cells assessed as inhibition of viral replication after 5 days by MTT assay; type: functional, organism-based; settings: Human immunodeficiency virus 1, MT2, 120 h
Procedure, shortened: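 MT-2 cells at 1×10^5 cells/mL infected at MOI 0.1 (wild-type HIV-III_B or Y181C mutant), cultured 5 days in RPMI 1640 with 10% dFBS and kanamycin across a range of compound concentrations, triplicate wells. MTT added for 5 h, cells lysed with acidified isopropanol, A595 read. EC50 taken from dose-response curves of triplicate means as concentration inhibiting viral replication by 50%.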

MT2 [6] = experiment: Cytotoxicity against HIV1 Y181C mutant infected human MT2 cells after 5 days by MTT assay; type: cell-based; settings: mt2, 120 h; procedure, shortened: as §1
[7] = Therapeutic index, ratio of CC50 for HIV1 Y181C mutant infected human MT2 cells to EC50 for HIV1 with reverse transcriptase Y181C mutation; type: cell-based; settings: read-out: Ratio CC50/EC50
Procedure, shortened: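 MT-2 cells (1×10^5 cells/mL), infected with Y181C mutant HIV-1 at MOI 0.1 or mock-infected, were cultured 5 days in RPMI 1640 with 10% dFBS and kanamycin at varying compound concentrations, in triplicate. MTT was added for 5 h, cells were lysed with acidified isopropanol, and A595 was read. EC50 (50% inhibition of viral replication) and CC50 (50% loss of viable cells) came from averaged dose-response curves.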

Row | Structure (SMILES) | CC50 (MT2 [1]) [nM] | selectivity ratio [2] | EC50 [3] [nM] | IC50 [4] [nM] | EC50 [5] [nM] | CC50 (MT2 [6]) [nM] | selectivity ratio [7]
1 | COc1ccc(OCCOCc2ccccc2)c(CCNC(=S)Nc2ccc(Br)cn2)c1 | 5800 | 3 | 2000 | – | – | – | –
2 | COc1ccc(OCCCC#N)c(CCNC(=S)Nc2ccc(Br)cn2)c1 | 3800 | 76 | 50 | – | – | – | –
3 | C#CCCCOc1ccc(OC)cc1CCNC(=S)Nc1ccc(Br)cn1 | 10000 | 40 | 250 | 27 | – | – | –
4 | C#CCOCCOCCOc1ccc(OC)cc1CCNC(=S)Nc1ccc(Br)cn1 | 6800 | 17 | 390 | – | – | – | –
5 | COc1ccc(OCCCO)c(CCNC(=S)Nc2ccc(Br)cn2)c1 | 8500 | 94 | 98 | 24 | – | – | –
6 | COc1ccc(OCc2ccccc2)c(CCNC(=S)Nc2ccc(Br)cn2)c1 | 4000 | 18 | 220 | – | – | – | –
7 | COc1ccc(OC)c(CCNC(=S)Nc2ccc(Br)cn2)c1 | 1000 | 21 | 48 | 28 | 1200 | 18000 | 15
8 | C=CCOc1ccc(OC)cc1CCNC(=S)Nc1ccc(Br)cn1 | 11000 | 55 | 200 | – | – | – | –
9 | C#CCOc1ccc(OC)cc1CCNC(=S)Nc1ccc(Br)cn1 | 100 | 2 | 52 | – | – | – | –
10 | CC#CCOc1ccc(OC)cc1CCNC(=S)Nc1ccc(Br)cn1 | 20000 | 74 | 270 | – | – | – | –
11 | C#CCCOc1ccc(OC)cc1CCNC(=S)Nc1ccc(Br)cn1 | 1000 | 38 | 26 | 3.8 | < 200 | 4000 | > 20
12 | C#CCOCCOc1ccc(OC)cc1CCNC(=S)Nc1ccc(Br)cn1 | 9500 | – | 95 | 41 | – | – | –
13 | COc1ccc(OCC#N)c(CCNC(=S)Nc2ccc(Br)cn2)c1 | 5500 | 46 | 120 | – | – | – | –
14 | COc1ccc(OCCO)c(CCNC(=S)Nc2ccc(Br)cn2)c1 | 1000 | 83 | 12 | 19 | – | – | –
15 | COC(=O)COc1ccc(OC)cc1CCNC(=S)Nc1ccc(Br)cn1 | 48000 | 4 | 12000 | 100 | – | – | –
16 | CCCOc1ccc(OC)cc1CCNC(=S)Nc1ccc(Br)cn1 | 100 | 1 | 95 | – | – | – | –
